Data set [1] has as its target T1, 5-hydroxytryptamine receptor 1A (Homo sapiens) (UniProt P08908).
T1 sequence (whole entry): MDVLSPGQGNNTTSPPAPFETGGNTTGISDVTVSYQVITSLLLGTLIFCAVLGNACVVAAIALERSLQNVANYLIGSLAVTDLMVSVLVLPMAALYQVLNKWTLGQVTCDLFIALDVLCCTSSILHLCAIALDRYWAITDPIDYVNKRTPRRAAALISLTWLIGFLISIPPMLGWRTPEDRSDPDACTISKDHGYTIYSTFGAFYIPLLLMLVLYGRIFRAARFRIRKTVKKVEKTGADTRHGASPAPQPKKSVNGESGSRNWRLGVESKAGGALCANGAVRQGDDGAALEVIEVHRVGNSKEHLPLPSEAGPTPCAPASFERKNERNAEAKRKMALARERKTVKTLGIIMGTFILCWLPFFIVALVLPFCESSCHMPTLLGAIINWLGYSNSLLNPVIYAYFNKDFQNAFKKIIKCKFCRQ
The data set is described as follows: Displacement of [3H]-8-OH-DPAT from recombinant human 5-HT1A receptor expressed in HEK293 EBNA cell membranes after 120 mins by microbeta scintillation counting analysis.

The target of data set [2] is T2, 5-hydroxytryptamine receptor 2C (Homo sapiens) (UniProt P28335).
T2 sequence (whole entry): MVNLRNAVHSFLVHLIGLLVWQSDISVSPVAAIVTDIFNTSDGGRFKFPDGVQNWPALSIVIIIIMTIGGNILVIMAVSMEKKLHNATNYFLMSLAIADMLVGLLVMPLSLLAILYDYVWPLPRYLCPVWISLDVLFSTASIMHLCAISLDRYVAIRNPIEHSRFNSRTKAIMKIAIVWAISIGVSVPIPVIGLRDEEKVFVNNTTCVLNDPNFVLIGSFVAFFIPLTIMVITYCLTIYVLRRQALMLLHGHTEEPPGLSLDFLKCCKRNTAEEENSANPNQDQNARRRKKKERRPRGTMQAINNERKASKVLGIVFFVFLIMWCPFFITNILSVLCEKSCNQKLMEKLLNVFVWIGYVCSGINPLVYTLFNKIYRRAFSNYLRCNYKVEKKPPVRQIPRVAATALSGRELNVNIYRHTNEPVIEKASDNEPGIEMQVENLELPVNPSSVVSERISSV
The data set is described as follows: Displacement of [3H]-Mesulergine from recombinant human 5-HT2C receptor expressed in HEK293 cell membranes after 180 mins by microbeta scintillation counting analysis.

For data set [3], the target named is 5-hydroxytryptamine receptor 4 (Homo sapiens) (UniProt Q13639). Put plainly: Displacement of [3H]-GR113808 from recombinant human 5-HT4B receptor expressed in Chem1 cell membranes after 120 mins by microbeta scintillation counting analysis.
The target of data set [4] is 5-hydroxytryptamine receptor 7 (Rattus norvegicus) (UniProt P32305). Put plainly: Binding affinity to recombinant rat 5-HT7 receptor expressed in CHOK1 cells assessed as inhibition of 5-HT stimulated cAMP accumulation after 4 hrs by luciferase reporter gene assay. It counts as cell-based.
A short description of data set [5]: Cmax in Wistar rat at 10 mg/kg, po by LC-MS/MS analysis. In kind it is ADME, organism-based. Also on record: dose 10 mg/kg, route oral. Particulars: in vivo.
In data set [6] the target is Alpha-2C adrenergic receptor (Homo sapiens) (UniProt P18825). The data set is described as follows: Inhibition of recombinant human adrenergic alpha 2C receptor expressed in CHOK1 cells at 1 uM. In kind it is cell-based.
A short description of data set [7]: Apparent permeability of the compound in human Caco2 cells at 10 uM measured up to 120 mins by LC-MS/MS analysis. It counts as ADME, cell-based. The conditions noted are these: Caco-2. A digest of the protocol: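 Permeability in Caco-2 intestinal epithelial monolayers, measured apical-to-basolateral and basolateral-to-apical; efflux ratio taken as Papp(B-A)/Papp(A-B).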

Data set [8] can be described thus: Protein binding in rat plasma at 1 uM after 6 hrs by LC-MS/MS based rapid equilibrium dialysis method. Particulars: read-out: PPB. In kind it is ADME, cell-free. A digest of the protocol:
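Plasma protein binding in rat, dog and human plasma determined by equilibrium dialysis.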

The nature of data set [9]: Terminal half life in Beagle dog at 10 mg/kg, po. It counts as ADME, organism-based, Canis lupus familiaris. The conditions noted are these: in vivo, read-out: beta t1/2 (converted). A digest of the protocol: (§1)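 Beagle dogs received 10 mg/kg p.o. and 3 mg/kg i.v. in a pharmacokinetic study. From plasma exposure the authors derived AUC0-t, terminal half-life, intravenous clearance, volume of distribution and absolute oral bioavailability.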

A short description of data set [10]: Volume of distribution in Beagle dog at 3 mg/kg, iv or at 10 mg/kg, po. Particulars: in vivo. In kind it is ADME, organism-based, Canis lupus familiaris. A digest of the protocol: as §1
In data set [11] the target is T3, Cytochrome P450 3A4 (Homo sapiens, UniProt P08684). The data set is described as follows: Inhibition of CYP3A4 in human liver microsomes using testosterone as substrate in presence of NADPH by LC-MS/MS analysis. In kind it is ADME. A digest of the protocol: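 CYP3A4 inhibition in human liver microsomes using testosterone hydroxylation as the probe reaction; IC50 determined.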

For data set [12], the system named is Hepatocyte. Put plainly: Induction of CYP1A2 mRNA expression in human hepatocytes at 0.01 to 1 uM after 3 days by qRT-PCR analysis. In kind it is ADME, cell-based. The conditions noted are these: 72 h. A digest of the protocol: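 Plateable human hepatocytes exposed to 0.01, 0.1 and 1.0 μM. CYP1A2, CYP2B6 and CYP3A4 induction read as both mRNA expression and enzyme activity.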

Data set [13] deals with Cytochrome P450 2A6 (Homo sapiens, UniProt P11509). The data set is described as follows: Inhibition of CYP2A6 in human liver microsomes in presence of NADPH by LC-MS/MS analysis. It counts as ADME. A digest of the protocol: (§2)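 Pooled human liver microsomes. IC50 determined from isoform-specific marker activities for CYP1A2, 2A6, 2B6, 2C8, 2C9, 2C19 (mephenytoin hydroxylation) and 2E1.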

In data set [14] the target is Cytochrome P450 2C8 (Homo sapiens, UniProt P10632). Put plainly: Inhibition of CYP2C8 in human liver microsomes in presence of NADPH by LC-MS/MS analysis. It counts as ADME. A digest of the protocol:
as §2

The subject of data set [15] is Rattus norvegicus. The data set is described as follows: Increase in acetylcholine level in Wistar rat ventral hippocampus at 3 mg/kg, po in presence of 1 mg/kg of donepezil and memantine administered sc 30 mins post compound treatment measured after 4 hrs by LC-MS/MS based microdialysis method relative to control. In kind it is functional. A digest of the protocol:
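Male Wistar rats (240−300 g) fitted under isoflurane with a ventral hippocampal guide cannula (AP −5.2, ML +5.0, DV −3.8 mm from bregma). Probe (4 mm membrane) inserted 16 h before study. Perfusion with aCSF pH 7.2 at 1.5 μL/min, 2 h stabilization, five basal 20-min samples. Test agent given p.o.; donepezil and memantine (1 mg/kg s.c. each) given 30 min later in combination arms. Dialysates collected 6 h (4 h for combination), acetylcholine measured by LC-MS/MS, expressed as % of mean basal.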

The test system of data set [16] is Salmonella typhimurium. Put plainly: Mutagenicity in Salmonella typhimurium TA1537 in absence of metabolic activation. The conditions noted are these: salmonella enterica subsp. enterica serovar typhimurium. In kind it is toxicity.
Data set [17] relates to Salmonella typhimurium. The data set is described as follows: Mutagenicity in Salmonella typhimurium TA1535 in presence of metabolic activation. It counts as toxicity. The conditions noted are these: salmonella enterica subsp. enterica serovar typhimurium.
Data set [18] relates to Salmonella typhimurium. The data set is described as follows: Mutagenicity in Salmonella typhimurium TA98 in presence of metabolic activation. In kind it is toxicity. Particulars: salmonella enterica subsp. enterica serovar typhimurium.
Data set [19] relates to Homo sapiens. The data set is described as follows: Toxicity in healthy male and female human subjects administered as single ascending dose for 14 days. Particulars: in vivo, 336 h.
Data set [20] has as its target T3, Cytochrome P450 3A4.
Data set [21] concerns the target Alpha-2A adrenergic receptor (Homo sapiens) (UniProt P08913). The conditions noted are these: 1 uM.

The source made the active and inactive calls. No cut-off for these calls is given here.

T3 sequence (P08684 whole entry): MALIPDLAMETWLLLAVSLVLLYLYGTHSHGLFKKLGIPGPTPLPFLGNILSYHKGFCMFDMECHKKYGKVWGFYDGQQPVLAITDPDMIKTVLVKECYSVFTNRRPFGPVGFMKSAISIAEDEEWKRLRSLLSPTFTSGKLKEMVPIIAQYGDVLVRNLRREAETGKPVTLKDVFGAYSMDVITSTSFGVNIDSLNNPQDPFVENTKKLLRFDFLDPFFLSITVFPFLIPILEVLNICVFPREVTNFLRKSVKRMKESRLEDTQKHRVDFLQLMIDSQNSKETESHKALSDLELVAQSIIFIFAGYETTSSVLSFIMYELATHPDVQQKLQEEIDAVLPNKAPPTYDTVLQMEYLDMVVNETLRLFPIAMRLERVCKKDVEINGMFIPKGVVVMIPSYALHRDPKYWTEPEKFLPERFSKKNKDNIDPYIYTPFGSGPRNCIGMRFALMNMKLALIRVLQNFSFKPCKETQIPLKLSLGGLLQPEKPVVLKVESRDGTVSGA
Chain of Alpha-2A adrenergic receptor (Homo sapiens) (P08913 whole entry): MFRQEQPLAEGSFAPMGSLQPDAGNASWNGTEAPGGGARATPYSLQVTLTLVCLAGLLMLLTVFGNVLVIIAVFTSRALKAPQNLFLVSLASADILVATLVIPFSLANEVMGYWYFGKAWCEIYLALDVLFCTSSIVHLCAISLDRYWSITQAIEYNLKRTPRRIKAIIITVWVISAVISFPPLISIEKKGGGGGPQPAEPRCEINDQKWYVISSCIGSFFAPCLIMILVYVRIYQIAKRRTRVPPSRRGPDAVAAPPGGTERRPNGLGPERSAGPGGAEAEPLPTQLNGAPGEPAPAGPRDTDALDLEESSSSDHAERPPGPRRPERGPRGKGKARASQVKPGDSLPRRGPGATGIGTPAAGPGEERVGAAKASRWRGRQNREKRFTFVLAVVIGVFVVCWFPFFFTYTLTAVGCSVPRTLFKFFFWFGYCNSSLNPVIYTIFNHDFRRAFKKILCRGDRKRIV
Chain of Cytochrome P450 2C8 (P10632 whole entry): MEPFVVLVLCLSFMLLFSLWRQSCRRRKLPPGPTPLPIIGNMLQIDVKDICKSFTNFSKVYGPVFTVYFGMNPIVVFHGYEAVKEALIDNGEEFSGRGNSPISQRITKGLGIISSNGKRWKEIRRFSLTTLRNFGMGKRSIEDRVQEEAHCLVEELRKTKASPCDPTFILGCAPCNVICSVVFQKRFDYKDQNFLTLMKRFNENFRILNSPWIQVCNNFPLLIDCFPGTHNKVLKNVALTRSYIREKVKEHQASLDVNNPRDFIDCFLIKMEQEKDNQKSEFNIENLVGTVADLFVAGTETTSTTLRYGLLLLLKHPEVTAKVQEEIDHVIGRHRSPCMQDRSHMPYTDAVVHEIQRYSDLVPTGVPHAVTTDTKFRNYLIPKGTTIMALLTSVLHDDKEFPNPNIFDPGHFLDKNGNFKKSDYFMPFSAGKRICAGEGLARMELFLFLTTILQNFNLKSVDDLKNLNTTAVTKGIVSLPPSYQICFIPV
Chain of Cytochrome P450 2A6 (P11509 whole entry, canonical isoform): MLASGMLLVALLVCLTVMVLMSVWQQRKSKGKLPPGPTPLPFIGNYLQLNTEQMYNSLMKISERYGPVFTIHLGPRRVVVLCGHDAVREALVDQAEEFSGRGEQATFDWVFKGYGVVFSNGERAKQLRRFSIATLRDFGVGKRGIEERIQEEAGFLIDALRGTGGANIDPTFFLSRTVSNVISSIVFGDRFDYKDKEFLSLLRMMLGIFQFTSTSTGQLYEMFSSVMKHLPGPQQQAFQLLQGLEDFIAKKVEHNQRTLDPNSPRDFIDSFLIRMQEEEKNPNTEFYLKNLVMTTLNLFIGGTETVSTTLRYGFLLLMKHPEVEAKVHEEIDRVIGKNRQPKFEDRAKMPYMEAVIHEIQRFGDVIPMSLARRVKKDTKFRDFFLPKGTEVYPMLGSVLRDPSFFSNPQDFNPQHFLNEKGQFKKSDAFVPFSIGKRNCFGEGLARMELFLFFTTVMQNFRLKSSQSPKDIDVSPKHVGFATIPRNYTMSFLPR
Chain of Alpha-2C adrenergic receptor (Homo sapiens) (P18825 whole entry): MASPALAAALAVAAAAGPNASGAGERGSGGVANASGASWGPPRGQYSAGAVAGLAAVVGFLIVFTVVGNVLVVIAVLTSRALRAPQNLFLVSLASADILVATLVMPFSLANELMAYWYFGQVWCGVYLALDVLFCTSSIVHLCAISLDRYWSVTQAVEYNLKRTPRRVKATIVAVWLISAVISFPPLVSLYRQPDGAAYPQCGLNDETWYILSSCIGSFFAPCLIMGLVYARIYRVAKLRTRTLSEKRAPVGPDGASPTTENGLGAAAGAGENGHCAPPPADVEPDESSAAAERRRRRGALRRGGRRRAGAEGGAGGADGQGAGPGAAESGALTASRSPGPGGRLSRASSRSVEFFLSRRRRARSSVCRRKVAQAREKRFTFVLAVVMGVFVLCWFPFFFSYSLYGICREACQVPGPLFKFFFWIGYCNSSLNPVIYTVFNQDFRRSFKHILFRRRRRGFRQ
Chain of 5-hydroxytryptamine receptor 7 (Rattus norvegicus) (P32305 whole entry): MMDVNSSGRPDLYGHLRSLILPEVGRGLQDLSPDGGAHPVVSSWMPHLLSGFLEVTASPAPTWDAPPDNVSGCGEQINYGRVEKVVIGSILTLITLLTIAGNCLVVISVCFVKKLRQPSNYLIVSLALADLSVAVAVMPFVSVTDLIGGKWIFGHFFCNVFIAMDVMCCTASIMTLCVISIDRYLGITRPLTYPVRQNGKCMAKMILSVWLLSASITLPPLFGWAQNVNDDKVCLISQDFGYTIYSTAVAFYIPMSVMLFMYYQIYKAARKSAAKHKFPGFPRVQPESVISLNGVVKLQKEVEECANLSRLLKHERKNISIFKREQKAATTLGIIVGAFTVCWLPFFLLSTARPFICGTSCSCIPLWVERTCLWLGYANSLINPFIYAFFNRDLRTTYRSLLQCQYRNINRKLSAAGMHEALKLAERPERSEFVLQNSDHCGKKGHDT
Chain of 5-hydroxytryptamine receptor 4 (Homo sapiens) (Q13639 whole entry): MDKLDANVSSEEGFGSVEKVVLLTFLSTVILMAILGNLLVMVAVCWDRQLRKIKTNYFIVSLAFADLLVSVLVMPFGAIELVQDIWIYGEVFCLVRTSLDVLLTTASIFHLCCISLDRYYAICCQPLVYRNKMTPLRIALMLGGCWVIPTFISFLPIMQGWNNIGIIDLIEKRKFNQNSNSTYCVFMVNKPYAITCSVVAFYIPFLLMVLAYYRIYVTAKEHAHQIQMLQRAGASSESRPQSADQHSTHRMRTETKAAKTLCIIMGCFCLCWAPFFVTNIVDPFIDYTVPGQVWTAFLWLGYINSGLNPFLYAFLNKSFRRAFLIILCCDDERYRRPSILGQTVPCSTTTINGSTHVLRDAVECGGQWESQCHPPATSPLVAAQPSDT

As for `COc1ccc2c(c1)c(CN1CCN(C)CC1)cn2S(=O)(=O)c1ccccc1Br.CS(=O)(=O)O.O`, the result in data set [1], in data set [2], in [3] and in data set [4] was inactive. This molecule gave a peak concentration (Cmax) in [5] of 272 ng/mL. Besides, the inhibition in [6] and in data set [21] was more than 50% in each case. The Papp at 2 h, 10 µM in data set [7] was found to be 19.6 ×10⁻⁶ cm/s. Also, the fraction unbound at 6 h, 1 µM in data set [8] is 0.01. Moreover, the half-life in data set [9] is 3.5 h. The molecule also displayed a Vd in [10] of 7.5 L/kg. Also, the IC50 is 2640 nM in data set [11], more than 10000 nM in data set [13], more than 10000 nM in data set [14] and 1500 nM in [20]. Further, the Activity entry was “Non-Toxic” in data set [12]; 2136% in [15]; “Non-Toxic” in [16]; “Non-Toxic” in data set [17]; “Non-Toxic” in data set [18]; “Non-Toxic” in data set [19].

The record behind these values is ChEMBL document CHEMBL4007422 (J Med Chem, 2017).
